Measured values from ChEMBL document CHEMBL4422627, “Discovery of potent, orally bioavailable ERK1/2 inhibitors with isoindolin-1-one structure by structure-based drug design” (Eur J Med Chem, 2019).
Values belong to the compound of their own block, whether it stands above or below them. Calls of active or inactive are those of the source. No cut-off for these calls is given here.

What was measured:
COLO 205 = test: Antiproliferative activity against human COLO205 cells after 72 hrs by MTT assay; assay type: functional, cell-based; details: COLO 205, 72 h
SW626 = test: Antiproliferative activity against human SW626 cells after 72 hrs by MTT assay; assay type: functional, cell-based; details: SW626, 72 h
HCT-116 [1] = test: Antiproliferative activity against human HCT116 cells after 72 hrs by MTT assay; assay type: functional, cell-based; details: HCT-116, 72 h
[2] = target: Mitogen-activated protein kinase 3 (Homo sapiens, UniProt P27361); test: Inhibition of ERK1 (unknown origin) using […] as substrate after 40 mins by ADP-Glo luminescence assay
[3] = target: Mitogen-activated protein kinase 1 (Homo sapiens, UniProt P28482); test: Inhibition of ERK2 (unknown origin) using […] as substrate after 40 mins by ADP-Glo luminescence assay
WM 266-4 = test: Antiproliferative activity against human WM266.4 cells after 72 hrs by MTT assay; assay type: functional, cell-based; details: WM 266-4, 72 h
K562 = test: Antiproliferative activity against human K562 cells after 72 hrs by MTT assay; assay type: functional, cell-based; details: K562, 72 h
NCM460 = test: Cytotoxicity against human NCM460 cells assessed as reduction in cell viability at 10000 nM after 72 hrs by MTT assay; assay type: cell-based; details: ncm460, 72 h, 10 µM
[4] = MRT (0 to t) in Sprague-Dawley rat at 50 mg/kg, po by LC/MS/MS analysis; assay type: ADME, organism-based; details: in vivo
In short: (§1)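 Sprague-Dawley rats dosed intravenously at 5 mg/kg or orally at 50 mg/kg; pharmacokinetic parameters derived from the plasma concentration data.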

[5] = Oral bioavailability in Sprague-Dawley rat at 50 mg/kg by LC/MS/MS analysis; assay type: ADME, organism-based; details: in vivo; in short: as §1
[6] = Half life in Sprague-Dawley rat at 50 mg/kg, po by LC/MS/MS analysis; assay type: ADME, organism-based; details: in vivo; in short: as §1
[7] = AUC (0 to t) in Sprague-Dawley rat at 50 mg/kg, po by LC/MS/MS analysis; assay type: ADME, organism-based; details: in vivo; in short: as §1
[8] = Cmax in Sprague-Dawley rat at 50 mg/kg, po by LC/MS/MS analysis; assay type: ADME, organism-based; design: dose 50 mg/kg, route oral; details: in vivo; in short: as §1
[9] = Toxicity against Balb/c nude mouse xenografted with human HCT116 cells assessed as reduction in body weight at 50 mg/kg, po qd for 30 days and measured every 3 days; assay type: organism-based; details: in vivo
In short: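 HCT-116 xenograft nude mice dosed at 50 mg/kg orally once daily for 30 days; body weight recorded every 3 days.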

HCT-116 [10] = test: Induction of apoptosis in human HCT116 cells assessed as early apoptotic cells at 1 uM after 72 hrs by annexin V-FITC and propidium iodide staining based flow cytometric analysis (reference value: 3.88%); assay type: functional
In short: (§2)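 HCT116 cells treated with compound, PI-stained, and analysed for apoptosis by flow cytometry; means ± SD of three independent experiments, each condition in triplicate.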

HCT-116 [11] = test: Antitumor activity against human HCT116 cells xenografted in Balb/c nude mouse assessed as tumor growth inhibition at 50 mg/kg, po qd for 30 days and measured every 3 days by calliper method relative to control; assay type: functional; details: HCT-116, po, read-out: TGI
In short: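 Nude mice bearing HCT-116 xenografts; test article given as hydrochloride salt, 50 mg/kg orally once daily for 30 days; efficacy expressed as percent tumor growth inhibition.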

HCT-116 [12] = test: Cell cycle arrest in human HCT116 cells assessed as accumulation at G0/G1 phase at 1 uM after 72 hrs by annexin V-FITC and propidium iodide staining based flow cytometric analysis (reference value: 44.3%); assay type: functional
HCT-116 [13] = test: Cell cycle arrest in human HCT116 cells assessed as accumulation at G2/M phase at 1 uM after 72 hrs by annexin V-FITC and propidium iodide staining based flow cytometric analysis (reference value: 43.5%); assay type: functional
HCT-116 [14] = test: Induction of apoptosis in human HCT116 cells assessed as late apoptotic cells at 1 uM after 72 hrs by annexin V-FITC and propidium iodide staining based flow cytometric analysis (reference value: 1.20%); assay type: functional; in short: as §2
HCT-116 [15] = test: Induction of apoptosis in human HCT116 cells assessed as viable cells at 1 uM after 72 hrs by annexin V-FITC and propidium iodide staining based flow cytometric analysis (reference value: 94.3%); assay type: functional; details: HCT-116, 72 h, read-out: Activity; in short: as §2
HCT-116 [16] = test: Induction of apoptosis in human HCT116 cells assessed as necrotic cells at 1 uM after 72 hrs by annexin V-FITC and propidium iodide staining based flow cytometric analysis (reference value: 0.21%); assay type: functional; in short: as §2
[17] = target: T1, Mitogen-activated protein kinase; ERK1/ERK2 (Homo sapiens) (UniProt P27361+P28482); test: Inhibition of ERK1/2 in human HCT116 cells assessed as reduction in RSK phosphorylation at Thr359/Ser363 residues by Western blot analysis; assay type: cell-based
In short: (§3)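 Phosphorylation of ERK1/2 and RSK in HCT116 cells measured by western blot over a range of compound concentrations; means ± SD of three independent experiments, each condition run in triplicate.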

HCT-116 [18] = test: Induction of apoptosis in human HCT116 cells assessed as increase in condense bright apoptotic nuclei formation at 1 uM by Hoechst 33258 staining-based assay; assay type: functional, cell-based
In short: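 After compound incubation, HCT116 cells stained with Hoechst 33258 and examined for condensed, bright apoptotic nuclei; n=3 per group.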

[19] = target: T1, Mitogen-activated protein kinase; ERK1/ERK2 (Homo sapiens); test: Inhibition of ERK1/2 phosphorylation at Thr202/Tyr204 residues in human HCT116 cells by Western blot analysis; assay type: cell-based; in short: as §3

Mitogen-activated protein kinase 1, sequence (P28482 whole entry): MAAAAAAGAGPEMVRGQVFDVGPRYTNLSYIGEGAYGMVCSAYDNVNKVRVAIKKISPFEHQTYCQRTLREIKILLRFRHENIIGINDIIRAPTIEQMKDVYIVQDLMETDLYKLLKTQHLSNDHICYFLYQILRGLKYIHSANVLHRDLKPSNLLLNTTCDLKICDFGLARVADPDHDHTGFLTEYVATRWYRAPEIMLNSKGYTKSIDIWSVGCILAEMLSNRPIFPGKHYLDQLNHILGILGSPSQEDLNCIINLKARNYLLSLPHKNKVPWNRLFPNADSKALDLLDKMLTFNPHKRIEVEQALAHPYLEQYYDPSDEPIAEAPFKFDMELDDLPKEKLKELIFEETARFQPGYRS
Mitogen-activated protein kinase 3, sequence (P27361 whole entry): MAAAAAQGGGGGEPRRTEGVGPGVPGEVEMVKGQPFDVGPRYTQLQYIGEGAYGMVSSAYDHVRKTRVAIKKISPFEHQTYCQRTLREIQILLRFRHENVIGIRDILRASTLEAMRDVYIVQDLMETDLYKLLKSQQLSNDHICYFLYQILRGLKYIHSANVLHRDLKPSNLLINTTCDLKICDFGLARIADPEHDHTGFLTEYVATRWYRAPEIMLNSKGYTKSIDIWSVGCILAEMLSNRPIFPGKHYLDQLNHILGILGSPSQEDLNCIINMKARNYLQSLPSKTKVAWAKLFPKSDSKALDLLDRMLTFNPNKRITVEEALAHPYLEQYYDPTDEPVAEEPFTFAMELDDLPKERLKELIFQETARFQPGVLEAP
T1 sequence (P27361 whole entry, looked up): as the sequence (P27361 whole entry) above
T1 sequence (P28482 whole entry, looked up): as the sequence (P28482 whole entry) above

Compound: Cl.O=C1c2cc(-c3ccnc(NC4CCOCC4)n3)ccc2CN1C(CO)c1cccc(Cl)c1 (configuration not stated)
MRT last [4]: 3.4 h
bioavailability [5]: 22.5%
half-life [6]: 3.6 h
AUC(0-t) [7]: 8380 ng·h/mL
Cmax [8]: 1920 ng/mL

Compound: Cn1nccc1Nc1nccc(-c2ccc3c(c2)C(=O)N(Cc2cccnc2)C3)n1
IC50 [3]: > 1000 nM

Compound: O=C1c2cc(-c3ccnc(NC4CCOCC4)n3)ccc2CN1C(CO)c1ccc(Cl)cc1 (configuration not stated)
IC50 [3]: 30.4 nM

Compound: Cl.O=C1c2cc(-c3ccnc(NC4CCOCC4)n3)ccc2CN1Cc1cccc(Cl)c1
MRT last [4]: 1.2 h
bioavailability [5]: 6.9%
half-life [6]: 0.37 h
AUC(0-t) [7]: 1280 ng·h/mL
Cmax [8]: 747 ng/mL

Compound: O=C1c2cc(-c3ccnc(NC4CCNCC4)n3)ccc2CN1C(CO)c1cccc(Cl)c1 (configuration not stated)
IC50 [3]: > 1000 nM

Compound: Cn1nccc1Nc1nccc(-c2ccc3c(c2)C(=O)N(Cc2ccccn2)C3)n1
IC50 [3]: > 1000 nM

Compound: O=C1c2cc(-c3ccnc(Nc4ccncc4)n3)ccc2CN1Cc1cccc(Cl)c1
IC50 [3]: 36.3 nM

Compound: O=C1c2cc(-c3ccnc(NC4CCNC4)n3)ccc2CN1C(CO)c1cccc(Cl)c1 (configuration not stated)
IC50 [3]: > 1000 nM

Compound: Cn1nnnc1Nc1nccc(-c2ccc3c(c2)C(=O)N(C(CO)c2cccc(Cl)c2)C3)n1 (configuration not stated)
IC50 [3]: 19.8 nM

Compound: O=C1c2cc(-c3ccnc(Nc4nccs4)n3)ccc2CN1C(CO)c1cccc(Cl)c1 (configuration not stated)
IC50 [3]: 22.3 nM

Compound: Cn1ccc(Nc2nccc(-c3ccc4c(c3)C(=O)N(C(CO)c3cccc(Cl)c3)C4)n2)n1 (configuration not stated)
IC50 [3]: 25.6 nM

Compound: O=C1c2cc(-c3ccnc(Nc4ncco4)n3)ccc2CN1C(CO)c1cccc(Cl)c1 (configuration not stated)
IC50 [3]: 93.3 nM

Compound: Cc1cccc(CN2Cc3ccc(-c4ccnc(Nc5ccnn5C)n4)cc3C2=O)n1
IC50 [3]: > 1000 nM

Compound: O=C1c2cc(-c3ccnc(Nc4ccc(F)cc4)n3)ccc2CN1Cc1cccc(Cl)c1
IC50 [3]: > 1000 nM

Compound: O=C1c2cc(-c3ccnc(NCCCO)n3)ccc2CN1C(CO)c1cccc(Cl)c1 (configuration not stated)
IC50 [3]: 38.4 nM

Compound: Cn1cc(Nc2nccc(-c3ccc4c(c3)C(=O)N([C@@H](CO)c3cccc(Cl)c3)C4)n2)cn1
IC50 [3]: 633 nM

Compound: O=C1c2cc(-c3ccnc(NC4CCOCC4)n3)ccc2CN1[C@@H](CO)c1cccc(Cl)c1
IC50 [3]: 201 nM

Compound: O=C1c2cc(-c3ccnc(NC4CCOCC4)n3)ccc2CN1Cc1ccc(Cl)cc1
IC50 [3]: 35.6 nM

Compound: O=C1c2cc(-c3ccnc(NC4CCOCC4)n3)ccc2CN1C(CO)c1cccc(Cl)c1 (configuration not stated) [listing 2 of 2 here]
inhibition [17]: Dose-dependent effect
Activity (HCT-116 [18]): Active
inhibition [19]: Dose-dependent effect

The next lines start with results.

IC50 (COLO 205): 204 nM
IC50 (SW626): 209 nM
IC50 (HCT-116 [1]): 148 nM
IC50 [2]: 21 nM
IC50 [3]: 3.6 nM
IC50 (K562): 2740 nM
Compound: Cn1cc(Nc2nccc(-c3ccc4c(c3)C(=O)N(Cc3cccc(Cl)c3)C4)n2)cn1
IC50 (WM 266-4): 174 nM

IC50 (COLO 205): 227 nM
IC50 (SW626): 206 nM
IC50 (HCT-116 [1]): 201 nM
IC50 [2]: 4.1 nM
IC50 [3]: 1.2 nM
IC50 (K562): 3820 nM
Compound: Cn1cc(Nc2nccc(-c3ccc4c(c3)C(=O)N(C(CO)c3cccc(Cl)c3)C4)n2)cn1 (configuration not stated)
IC50 (WM 266-4): 211 nM
Activity (NCM460): Non-Toxic

IC50 [3]: 2.7 nM
Compound: O=C1c2cc(-c3ccnc(NC4CCC(O)CC4)n3)ccc2CN1C(CO)c1cccc(Cl)c1 (configuration not stated)

IC50 [3]: 1.1 nM
Compound: Cn1cc(Nc2nccc(-c3ccc4c(c3)C(=O)N([C@H](CO)c3cccc(Cl)c3)C4)n2)cn1

IC50 [3]: 3.1 nM
Compound: O=C1c2cc(-c3ccnc(NC4CCOCC4)n3)ccc2CN1C(CO)c1ccc(Cl)c(Cl)c1 (configuration not stated)

IC50 [3]: 2.9 nM
Compound: O=C1c2cc(-c3ccnc(NC4CCOCC4)n3)ccc2CN1Cc1ccc(F)c(Cl)c1

IC50 (COLO 205): 252 nM
IC50 (SW626): 252 nM
IC50 (HCT-116 [1]): 251 nM
IC50 [2]: 3.6 nM
IC50 [3]: 1.9 nM
IC50 (K562): 2930 nM
Compound: Cn1nccc1Nc1nccc(-c2ccc3c(c2)C(=O)N(C(CO)c2cccc(Cl)c2)C3)n1 (configuration not stated)
IC50 (WM 266-4): 217 nM

IC50 [3]: 5.6 nM
Compound: Cn1nccc1Nc1nccc(-c2ccc3c(c2)C(=O)N(Cc2ccc(Cl)c(F)c2)C3)n1

IC50 [3]: 0.8 nM
Compound: O=C1c2cc(-c3ccnc(NC4CCOCC4)n3)ccc2CN1[C@H](CO)c1cccc(Cl)c1

IC50 [3]: 17.6 nM
Compound: O=C1c2cc(-c3ccnc(NCCO)n3)ccc2CN1C(CO)c1cccc(Cl)c1 (configuration not stated)

IC50 [3]: 17.8 nM
Compound: O=C1c2cc(-c3ccnc(NC4CCOCC4)n3)ccc2CN1Cc1ccc(Cl)c(F)c1

IC50 [3]: 7.2 nM
Compound: O=C1c2cc(-c3ccnc(NC4CCCCC4)n3)ccc2CN1C(CO)c1cccc(Cl)c1 (configuration not stated)

IC50 [3]: 5.4 nM
Compound: O=C1c2cc(-c3ccnc(NC4CCOC4)n3)ccc2CN1C(CO)c1cccc(Cl)c1 (configuration not stated)

IC50 [3]: 3.5 nM
IC50 (K562): 2870 nM
Compound: Cn1nccc1Nc1nccc(-c2ccc3c(c2)C(=O)N(Cc2cccc(Cl)c2)C3)n1

IC50 [3]: 11.2 nM
Compound: CC(C)Nc1nccc(-c2ccc3c(c2)C(=O)N(C(CO)c2cccc(Cl)c2)C3)n1 (configuration not stated)

IC50 (COLO 205): 194 nM
IC50 (SW626): 247 nM
IC50 (HCT-116 [1]): 155 nM
IC50 [2]: 1.5 nM
IC50 [3]: 0.7 nM
IC50 (K562): 3190 nM
Compound: O=C1c2cc(-c3ccnc(NC4CCOCC4)n3)ccc2CN1C(CO)c1cccc(Cl)c1 (configuration not stated) [listing 1 of 2 here]
Activity [9]: Non-Toxic
Activity (HCT-116 [10]): 27.7%
inhibition in vivo at 50 mg/kg (HCT-116 [11]): 71%
Activity (HCT-116 [12]): 58%
Activity (HCT-116 [13]): 29.5%
Activity (HCT-116 [14]): 10.4%
viability at 1 µM (HCT-116 [15]): 61.3%
IC50 (WM 266-4): 260 nM
Activity (HCT-116 [16]): 0.12%
Activity (NCM460): Non-Toxic

IC50 (COLO 205): 170 nM
IC50 (SW626): 255 nM
IC50 (HCT-116 [1]): 150 nM
IC50 [2]: 3.3 nM
IC50 [3]: 1.6 nM
IC50 (K562): 1550 nM
Compound: O=C1c2cc(-c3ccnc(NC4CCOCC4)n3)ccc2CN1Cc1cccc(Cl)c1
IC50 (WM 266-4): 220 nM
